Experimental data reported in PMC7415440 (Drug Design, Development and Therapy, 2020).

Assays:
Single ascending dose = assay type: in vivo, human; details: for Tmax: max]
Outline: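 Single 0.5 h iv infusion in saline. Plasma sampled predose to 48 h, stored −70°C; urine collected in intervals to 24 h with volumes. Validated HPLC-MS/MS, deuterated internal standard, positive ESI MRM m/z 344.3→201.2. Plasma range 1–3000 or 10–30,000 ng/mL and urine 5–15,000 or 50–150,000 ng/mL, by dose group. Noncompartmental analysis on actual times; AUCinf = AUClast + Clast/λz; CLR = Ae/AUClast.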

[1] = SAD study safety and tolerability assessment; assay type: in vivo, human; details: for Number of Subjects with AEs (%) / Number of Subjects with Drug Related AEs (% total): 6 subjects
Outline: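 Randomised, double-blind, placebo-controlled trial in healthy Korean males (active:placebo 6:2 per group), single iv infusion in normal saline over 0.5 h at 35–600 mg. Dose escalation was decided by the DSMB. Subjects were in-house days 1–2, revisited day 3, and had follow-up 7 days post-dose. Monitoring covered vital signs, 12-lead ECG, haematology, chemistry, urinalysis, physical exams and AEs, with relationship to drug assigned.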

[2] = tested on: regulatory T cells (Tregs) in peripheral blood mononuclear cells (PBMCs); details: PBMCs incubated for 24 h with high-dose JPI-289; cited from earlier work
[3] = single iv 35 mg over 0.5 h, n=6, mean (SD)
[4] = single iv 75 mg over 0.5 h, n=6, mean (SD)
[5] = single iv 150 mg over 0.5 h, n=6, mean (SD)
[6] = single iv 300 mg over 0.5 h, n=6, mean (SD)
[7] = single iv 600 mg over 0.5 h, n=6, mean (SD)
[8] = single iv, all doses 35-600 mg, Total n=30, mean (SD)
[9] = single iv dose, n=40, number of subjects [cases]

CCOc1cc(CN2CCOCC2)cc2[nH]c(=O)c3c(c12)NCCC3.Cl.Cl.O.O [JPI-289]
AUCinf (Single ascending dose; [3]): 665.50 (149.62) ng·h/mL
AUCinf/dose (Single ascending dose; [3]): 19.01 (4.28) ng·h/mL/mg
AUClast (Single ascending dose; [3]): 658.82 (148.39) ng·h/mL
Ae (amount of unchanged drug in urine) (Single ascending dose; [3]): 0.56 (0.22) mg
CL (Single ascending dose; [3]): 54.88 (12.54) L/h
CLR (renal clearance) (Single ascending dose; [3]): 0.84 (0.28) L/h
Cmax (Single ascending dose; [3]): 422.72 (102.10) ng/mL
Cmax/dose (Single ascending dose; [3]): 12.08 (2.92) ng/mL/mg
Vd,ss (Single ascending dose; [3]): 101.33 (26.74) L
Vz (Single ascending dose; [3]): 160.73 (42.91) L
t1/2z (Single ascending dose; [3]): 2.18 (1.01) h
Tmax (Single ascending dose; single iv 35 mg over 0.5 h, n=6, median [min): 0.47 [0.33, 0.50] h
AUCinf (Single ascending dose; [4]): 1947.57 (366.92) ng·h/mL
AUCinf/dose (Single ascending dose; [4]): 25.97 (4.89) ng·h/mL/mg
AUClast (Single ascending dose; [4]): 1940.45 (367.40) ng·h/mL
Ae (amount of unchanged drug in urine) (Single ascending dose; [4]): 1.74 (0.71) mg
CL (Single ascending dose; [4]): 39.77 (8.07) L/h
CLR (renal clearance) (Single ascending dose; [4]): 0.88 (0.26) L/h
Cmax (Single ascending dose; [4]): 1197.77 (173.37) ng/mL
Cmax/dose (Single ascending dose; [4]): 15.97 (2.31) ng/mL/mg
Vd,ss (Single ascending dose; [4]): 91.18 (17.49) L
Vz (Single ascending dose; [4]): 183.32 (61.92) L
t1/2z (Single ascending dose; [4]): 3.21 (0.81) h
Tmax (Single ascending dose; single iv 75 mg over 0.5 h, n=6, median [min): 0.48 [0.33, 0.52] h
AUCinf (Single ascending dose; [5]): 6057.90 (1533.04) ng·h/mL
AUCinf/dose (Single ascending dose; [5]): 40.39 (10.22) ng·h/mL/mg
AUClast (Single ascending dose; [5]): 6029.78 (1520.32) ng·h/mL
Ae (amount of unchanged drug in urine) (Single ascending dose; [5]): 5.31 (1.49) mg
CL (Single ascending dose; [5]): 26.41 (8.03) L/h
CLR (renal clearance) (Single ascending dose; [5]): 0.89 (0.21) L/h
Cmax (Single ascending dose; [5]): 2481.05 (502.31) ng/mL
Cmax/dose (Single ascending dose; [5]): 16.54 (3.35) ng/mL/mg
Vd,ss (Single ascending dose; [5]): 85.17 (15.31) L
Vz (Single ascending dose; [5]): 118.12 (34.25) L
t1/2z (Single ascending dose; [5]): 3.12 (0.40) h
Tmax (Single ascending dose; single iv 150 mg over 0.5 h, n=6, median [min): 0.48 [0.43, 0.50] h
AUCinf (Single ascending dose; [6]): 10,061.82 (3690.15) ng·h/mL
AUCinf/dose (Single ascending dose; [6]): 33.54 (12.30) ng·h/mL/mg
AUClast (Single ascending dose; [6]): 9786.58 (3534.51) ng·h/mL
Ae (amount of unchanged drug in urine) (Single ascending dose; [6]): 8.37 (3.65) mg
CL (Single ascending dose; [6]): 34.28 (15.06) L/h
CLR (renal clearance) (Single ascending dose; [6]): 0.91 (0.45) L/h
Cmax (Single ascending dose; [6]): 4842.02 (1202.57) ng/mL
Cmax/dose (Single ascending dose; [6]): 16.14 (4.01) ng/mL/mg
Vd,ss (Single ascending dose; [6]): 92.52 (15.20) L
Vz (Single ascending dose; [6]): 124.50 (30.65) L
t1/2z (Single ascending dose; [6]): 2.73 (0.76) h
Tmax (Single ascending dose; single iv 300 mg over 0.5 h, n=6, median [min): 0.48 [0.17, 0.50] h
AUCinf (Single ascending dose; [7]): 32,228.35 (11,796.05) ng·h/mL
AUCinf/dose (Single ascending dose; [7]): 53.71 (19.66) ng·h/mL/mg
AUClast (Single ascending dose; [7]): 32,066.88 (11,725.80) ng·h/mL
Ae (amount of unchanged drug in urine) (Single ascending dose; [7]): 25.32 (6.50) mg
CL (Single ascending dose; [7]): 21.34 (9.69) L/h
CLR (renal clearance) (Single ascending dose; [7]): 0.84 (0.20) L/h
Cmax (Single ascending dose; [7]): 10,381.25 (2097.17) ng/mL
Cmax/dose (Single ascending dose; [7]): 17.30 (3.50) ng/mL/mg
Vd,ss (Single ascending dose; [7]): 73.01 (13.20) L
Vz (Single ascending dose; [7]): 81.46 (16.60) L
t1/2z (Single ascending dose; [7]): 2.88 (0.72) h
Tmax (Single ascending dose; single iv 600 mg over 0.5 h, n=6, median [min): 0.50 [0.48, 0.52] h
AUCinf (Single ascending dose; [8]): 10,192.23 (12,791.37) ng·h/mL
AUCinf/dose (Single ascending dose; [8]): 34.52 (16.32) ng·h/mL/mg
AUClast (Single ascending dose; [8]): 10,096.50 (12,719.54) ng·h/mL
Ae (amount of unchanged drug in urine) (Single ascending dose; [8]): 8.26 (9.65) mg
CL (Single ascending dose; [8]): 35.33 (15.66) L/h
CLR (renal clearance) (Single ascending dose; [8]): 0.87 (0.27) L/h
Cmax (Single ascending dose; [8]): 3864.96 (3789.52) ng/mL
Cmax/dose (Single ascending dose; [8]): 15.61 (3.55) ng/mL/mg
Vd,ss (Single ascending dose; [8]): 88.64 (19.42) L
Vz (Single ascending dose; [8]): 133.63 (51.80) L
t1/2z (Single ascending dose; [8]): 2.83 (0.80) h
Tmax (Single ascending dose; single iv, all doses 35-600 mg, Total n=30, median [min): 0.48 [0.17, 0.52] h
intensity of AEs ([1]; SAD): mild in intensity
abnormalities in laboratory tests, physical examinations, vital signs, or electrocardiograms ([1]; SAD and MAD): No clinically significant abnormalities
intensity of AEs ([1]; SAD and MAD studies together): all mild in intensity
maximum tolerated dose ([1]; SAD, decided by DSMB, dizziness as dose-limiting toxicity): 600 mg
tolerability ([1]; SAD, dose range 35–600 mg): well tolerated
serious AEs ([1]; entire course of the study (SAD and MAD)): No serious AEs occurred
Number of Subjects with AEs (%) ([1]; single iv dose 35 mg): 3 (50.0)
Number of Subjects with Drug Related AEs (% total) ([1]; single iv dose 35 mg): 1 (16.7)
Number of Subjects with AEs (%) ([1]; single iv dose 75 mg): 0 (0.0)
Number of Subjects with Drug Related AEs (% total) ([1]; single iv dose 75 mg): 0 (0.0)
Number of Subjects with AEs (%) ([1]; single iv dose 150 mg): 0 (0.0)
Number of Subjects with Drug Related AEs (% total) ([1]; single iv dose 150 mg): 0 (0.0)
Number of Subjects with AEs (%) ([1]; single iv dose 300 mg): 0 (0.0)
Number of Subjects with Drug Related AEs (% total) ([1]; single iv dose 300 mg): 0 (0.0)
Number of Subjects with AEs (%) ([1]; single iv dose 600 mg): 3 (50.0)
Number of Subjects with Drug Related AEs (% total) ([1]; single iv dose 600 mg): 3 (50.0)
Abdominal discomfort, Drug-Related [1, 9]: 0 [0]
Abdominal discomfort, Not Related [1, 9]: 0 [0]
Abdominal discomfort, Total [1, 9]: 0 [0]
Bilirubin total increased, Drug-Related [1, 9]: 1 [1]
Bilirubin total increased, Not Related [1, 9]: 0 [0]
Bilirubin total increased, Total [1, 9]: 1 [1]
Diarrhea, Drug-Related [1, 9]: 0 [0]
Diarrhea, Not Related [1, 9]: 1 [1]
Diarrhea, Total [1, 9]: 1 [1]
Dizziness, Drug-Related [1, 9]: 3 [4]
Dizziness, Not Related [1, 9]: 0 [0]
Dizziness, Total [1, 9]: 3 [4]
Fever, Drug-Related [1, 9]: 0 [0]
Fever, Not Related [1, 9]: 0 [0]
Fever, Total [1, 9]: 0 [0]
Headache, Drug-Related [1, 9]: 0 [0]
Headache, Not Related [1, 9]: 0 [0]
Headache, Total [1, 9]: 0 [0]
Heart rate increased, Drug-Related [1, 9]: 0 [0]
Heart rate increased, Not Related [1, 9]: 1 [1]
Heart rate increased, Total [1, 9]: 1 [1]
Sinus tachycardia, Drug-Related [1, 9]: 0 [0]
Sinus tachycardia, Not Related [1, 9]: 0 [0]
Sinus tachycardia, Total [1, 9]: 0 [0]
Stomatitis, Drug-Related [1, 9]: 0 [0]
Stomatitis, Not Related [1, 9]: 0 [0]
Stomatitis, Total [1, 9]: 0 [0]
Urticaria, Drug-Related [1, 9]: 0 [0]
Urticaria, Not Related [1, 9]: 0 [0]
Urticaria, Total [1, 9]: 0 [0]
proportions of regulatory T cells (Tregs) [2]: can be increased
